Source: ChEMBL document CHEMBL1828622, “Structure-based design and synthesis of 1,3-oxazinan-2-one inhibitors of 11β-hydroxysteroid dehydrogenase type 1” (J Med Chem, 2011)

Tests used:
[1] = Oral bioavailability in rat at 10 mg/kg; type: ADME, organism-based; details: in vivo
Summary of the method: (§1)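 Rat pharmacokinetics after single iv dose of 2 mg/kg and oral dose of 10 mg/kg; oral vehicle differs by compound: 10% ethanol/10% Tween 80 (polysorbate 80)/80% PEG 400 solution, the same with 1% DMSO, or 0.5% methyl cellulose in deionized water suspension. Readouts: oral AUC(inf), oral t1/2, iv clearance, oral bioavailability F.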

[2] = AUC (infinity) in rat at 10 mg/kg, po; type: ADME, organism-based; design: time infinity, dose 10 mg/kg, route oral; details: plasma; summary of the method: as §1
[3] = Biodistribution in mouse plasma at 30 mg/kg, po administered as single dose measured after 1 hr by LC-MS/MS method; type: ADME, organism-based; design: dose 30 mg/kg, route oral; details: read-out: Drug uptake
Summary of the method: (§2)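 Mice (n = 3) given single oral 30 mg/kg dissolved in 10% ethanol/10% Tween 80/80% PEG 400; tissues collected at sacrifice at 1, 4 and 8 h, snap frozen, later thawed and homogenized in 0.05 M BES pH 7; compound extracted into acetonitrile and quantified by LC-MS/MS against standard curves prepared separately in each tissue matrix.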

[4] = Biodistribution in mouse plasma at 30 mg/kg, po administered as single dose measured after 8 hrs by LC-MS/MS method; type: ADME, organism-based; design: dose 30 mg/kg, route oral; details: read-out: Drug uptake; summary of the method: as §2
[5] = Biodistribution in mouse liver at 30 mg/kg, po administered as single dose measured after 8 hrs by LC-MS/MS method; type: ADME, organism-based; design: dose 30 mg/kg, route oral; details: read-out: Drug uptake; summary of the method: as §2
[6] = Biodistribution in mouse liver at 30 mg/kg, po administered as single dose measured after 1 hr by LC-MS/MS method; type: ADME, organism-based; design: dose 30 mg/kg, route oral; details: read-out: Drug uptake; summary of the method: as §2
[7] = Biodistribution in mouse adipose tissue at 30 mg/kg, po administered as single dose measured after 8 hrs by LC-MS/MS method; type: ADME, organism-based; design: dose 30 mg/kg, route oral; details: read-out: Drug uptake; summary of the method: as §2
[8] = Biodistribution in mouse adipose tissue at 30 mg/kg, po administered as single dose measured after 1 hr by LC-MS/MS method; type: ADME, organism-based; design: dose 30 mg/kg, route oral; details: read-out: Drug uptake; summary of the method: as §2
[9] = Oral bioavailability in dog at 2 mg/kg; type: ADME, organism-based, Canis lupus familiaris; details: in vivo
[10] = AUC (infinity) in cynomolgus monkey at 2 mg/kg, po; type: ADME, organism-based, Macaca fascicularis; design: time infinity, dose 2 mg/kg, route oral; details: plasma
[11] = Biodistribution in mouse liver at 30 mg/kg, po administered as single dose measured after 4 hrs by LC-MS/MS method; type: ADME, organism-based; design: dose 30 mg/kg, route oral; details: read-out: Drug uptake; summary of the method: as §2
[12] = Biodistribution in mouse adipose tissue at 30 mg/kg, po administered as single dose measured after 4 hrs by LC-MS/MS method; type: ADME, organism-based; design: dose 30 mg/kg, route oral; details: read-out: Drug uptake; summary of the method: as §2
[13] = AUC (infinity) in dog at 2 mg/kg, po; type: ADME, organism-based, Canis lupus familiaris; design: time infinity, dose 2 mg/kg, route oral; details: plasma
[14] = Biodistribution in mouse plasma at 30 mg/kg, po administered as single dose measured after 4 hrs by LC-MS/MS method; type: ADME, organism-based; design: dose 30 mg/kg, route oral; details: read-out: Drug uptake; summary of the method: as §2
[15] = Oral bioavailability in cynomolgus monkey at 2 mg/kg; type: ADME, organism-based, Macaca fascicularis; details: in vivo

Question: Which results are given for C[C@@H](c1ccc(-c2ccc(F)cc2F)cc1)N1CC[C@](CCCO)(c2ccccc2)OC1=O?
Answer: bioavailability [1]: 19%; AUC(0-inf) [2]: 915 ng·h/mL

Question: What does the source list for C[C@@H](c1ccc(-c2ccc(F)cc2)cc1)N1CC[C@](CCO)(c2ccc(F)cc2)OC1=O?
Answer: bioavailability [1]: 83%; AUC(0-inf) [2]: 3170 ng·h/mL

Question: For Cc1cccc(N2CCC(C)(c3ccccc3)OC2=O)c1 (single isomer, unassigned; isomer 1), which bioavailability [1] is on record?
Answer: The bioavailability was 4%.

Question: What about the AUC(0-inf) [2] of the same compound?
Answer: The AUC(0-inf) was 99 ng·h/mL.

Question: For C[C@@H](c1ccc(-c2ccc(F)cc2F)cc1)N1CC[C@](CCO)(c2ccc(F)cc2)OC1=O, which concentration at 1 h [3] is on record?
Answer: Its concentration at 1 h is 5930 ng/mL.

Question: And the concentration at 8 h [4]?
Answer: The concentration at 8 h was 573 ng/mL.

Question: What about the concentration at 8 h [5] of the same compound?
Answer: Its concentration at 8 h is 1900 ng/mL.

Question: What about the concentration at 1 h [6] of the same compound?
Answer: Its concentration at 1 h is 15300 ng/mL.

Question: And the bioavailability [1]?
Answer: The bioavailability was 94%.

Question: What about the AUC(0-inf) [2] of the same compound?
Answer: The AUC(0-inf) was 3870 ng·h/mL.

Question: And the concentration at 8 h [7]?
Answer: Its concentration at 8 h is 632 ng/mL.

Question: What about the concentration at 1 h [8] of the same compound?
Answer: Its concentration at 1 h is 5520 ng/mL.

Question: And the bioavailability [9]?
Answer: The bioavailability was 16%.

Question: What about the AUC(0-inf) [10] of the same compound?
Answer: The AUC(0-inf) was 1500 ng·h/mL.

Question: And the concentration at 4 h [11]?
Answer: The concentration at 4 h was 9810 ng/mL.

Question: And the concentration at 4 h [12]?
Answer: The concentration at 4 h was 3160 ng/mL.

Question: What about the AUC(0-inf) [13] of the same compound?
Answer: Its AUC(0-inf) is 584 ng·h/mL.

Question: And the concentration at 4 h [14]?
Answer: The concentration at 4 h was 3260 ng/mL.

Question: And the bioavailability [15]?
Answer: Its bioavailability is 26%.

Question: With O=C1OC(CCO)(c2ccccc2)CCN1c1cccc(-c2ccc(F)cc2F)c1 (stereo not given) as the compound, how does the bioavailability [1] read?
Answer: The bioavailability was 44%.

Question: What about the AUC(0-inf) [2] of the same compound?
Answer: The AUC(0-inf) was 1040 ng·h/mL.

Question: With C[C@@H](c1ccc(-c2ccc(F)cc2)cc1)N1CC[C@](CCCO)(c2ccccc2)OC1=O as the compound, how does the bioavailability [1] read?
Answer: The bioavailability was 23%.

Question: What about the AUC(0-inf) [2] of the same compound?
Answer: The AUC(0-inf) was 450 ng·h/mL.
